# From ChEMBL document CHEMBL1133675, “New substituted 1-(2,3-dihydrobenzo[1, 4]dioxin-2-ylmethyl)piperidin-4-yl derivatives with alpha(2)-adrenoceptor antagonist activity” (J Med Chem, 2000)
# pIC50: −log10 of the molar value. Calls of active or inactive are those of the source. Unless noted, the rule behind the calls is not given here.
# Legend:
# Mus musculus [1] = test: In vivo antagonism of guanabenz-induced hypothermia in mice after intraperitoneal administration at a dose of 10-40 mg/kg; assay type: functional; settings: ip
# Method in brief: (§1)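 Male NMRI mice, 30-32 g, 5 per dose; test drug or vehicle given ip, then 5 min later guanabenz 1 mg/kg ip. Rectal temperature read by thermistor probe 25 min after guanabenz. Inhibition means temperature > 36 °C. […] Active dose range = doses inhibiting in more than 80% of animals.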
# Mus musculus [2] = test: In vivo antagonism of guanabenz-induced hypothermia in mice after intraperitoneal administration; […]; assay type: functional, organism-based; method in brief: as §1
# Mus musculus [3] = test: In vivo antagonism of guanabenz-induced hypothermia in mice after peroral administration; Inactive; assay type: functional, organism-based
# Method in brief: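 Male NMRI mice (30-32 g), five per dose; vehicle or drug by oral gavage, guanabenz 1 mg/kg ip 35 min later. Rectal temperature by thermistor 25 min post-guanabenz; inhibition scored as temperature > 36 °C. […] Active range is doses giving inhibition in more than 80% of mice.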
# [4] = molecular target: T1, Adrenergic receptor alpha-1 (Rattus norvegicus, UniProt P15823+P23944+P43140); test: In vitro inhibition of specific binding of [3H]- prazosin to alpha-1 adrenergic receptor site in rat brain membranes.; assay type: cell membranes
# T1 sequence (P15823 whole entry): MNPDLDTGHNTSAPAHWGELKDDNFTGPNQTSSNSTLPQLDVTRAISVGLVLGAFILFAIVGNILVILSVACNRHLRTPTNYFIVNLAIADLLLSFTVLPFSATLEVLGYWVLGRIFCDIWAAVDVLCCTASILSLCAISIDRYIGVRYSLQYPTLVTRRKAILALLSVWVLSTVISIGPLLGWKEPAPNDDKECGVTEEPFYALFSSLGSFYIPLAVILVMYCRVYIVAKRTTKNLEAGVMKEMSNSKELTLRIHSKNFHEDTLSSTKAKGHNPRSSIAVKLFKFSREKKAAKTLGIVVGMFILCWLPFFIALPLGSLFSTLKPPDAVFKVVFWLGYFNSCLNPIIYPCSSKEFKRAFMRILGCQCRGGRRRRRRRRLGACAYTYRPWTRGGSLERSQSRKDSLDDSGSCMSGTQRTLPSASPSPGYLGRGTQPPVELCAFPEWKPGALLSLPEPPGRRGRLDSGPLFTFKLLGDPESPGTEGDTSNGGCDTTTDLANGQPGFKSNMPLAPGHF
# T1 sequence (P23944 whole entry): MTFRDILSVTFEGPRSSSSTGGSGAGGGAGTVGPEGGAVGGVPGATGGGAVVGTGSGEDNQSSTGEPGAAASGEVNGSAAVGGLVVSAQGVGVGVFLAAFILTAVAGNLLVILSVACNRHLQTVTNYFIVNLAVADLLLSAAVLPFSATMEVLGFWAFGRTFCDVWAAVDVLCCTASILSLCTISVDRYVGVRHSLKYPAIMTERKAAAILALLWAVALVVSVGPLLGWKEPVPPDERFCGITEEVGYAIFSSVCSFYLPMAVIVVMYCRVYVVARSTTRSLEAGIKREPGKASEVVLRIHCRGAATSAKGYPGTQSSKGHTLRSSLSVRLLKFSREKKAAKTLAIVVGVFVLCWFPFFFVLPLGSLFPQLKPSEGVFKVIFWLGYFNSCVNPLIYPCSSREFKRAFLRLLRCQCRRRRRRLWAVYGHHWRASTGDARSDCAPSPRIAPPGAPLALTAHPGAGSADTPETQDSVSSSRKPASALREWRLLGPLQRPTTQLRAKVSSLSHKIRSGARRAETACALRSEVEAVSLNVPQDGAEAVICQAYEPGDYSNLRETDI
# T1 sequence (P43140 whole entry): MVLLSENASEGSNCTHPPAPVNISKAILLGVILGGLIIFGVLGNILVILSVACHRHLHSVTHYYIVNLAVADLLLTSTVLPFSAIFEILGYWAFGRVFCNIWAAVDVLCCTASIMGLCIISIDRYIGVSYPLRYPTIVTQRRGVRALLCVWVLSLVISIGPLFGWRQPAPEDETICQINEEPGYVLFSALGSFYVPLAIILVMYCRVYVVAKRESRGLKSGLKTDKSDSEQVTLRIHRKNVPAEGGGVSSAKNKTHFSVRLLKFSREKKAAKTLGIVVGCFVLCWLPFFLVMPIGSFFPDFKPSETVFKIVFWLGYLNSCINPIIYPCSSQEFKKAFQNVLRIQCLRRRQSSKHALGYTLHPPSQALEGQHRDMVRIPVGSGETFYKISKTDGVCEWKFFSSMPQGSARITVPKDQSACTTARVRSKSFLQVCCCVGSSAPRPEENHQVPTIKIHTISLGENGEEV
# [5] = molecular target: T2, Adrenergic receptor alpha-2 (Rattus norvegicus, UniProt P22086+P19328+P22909); test: In vitro inhibition of binding of [3H]-RX-821002 to alpha-2 adrenergic receptor site in rat brain membranes.; assay type: cell membranes
# T2 sequence (P22086 whole entry): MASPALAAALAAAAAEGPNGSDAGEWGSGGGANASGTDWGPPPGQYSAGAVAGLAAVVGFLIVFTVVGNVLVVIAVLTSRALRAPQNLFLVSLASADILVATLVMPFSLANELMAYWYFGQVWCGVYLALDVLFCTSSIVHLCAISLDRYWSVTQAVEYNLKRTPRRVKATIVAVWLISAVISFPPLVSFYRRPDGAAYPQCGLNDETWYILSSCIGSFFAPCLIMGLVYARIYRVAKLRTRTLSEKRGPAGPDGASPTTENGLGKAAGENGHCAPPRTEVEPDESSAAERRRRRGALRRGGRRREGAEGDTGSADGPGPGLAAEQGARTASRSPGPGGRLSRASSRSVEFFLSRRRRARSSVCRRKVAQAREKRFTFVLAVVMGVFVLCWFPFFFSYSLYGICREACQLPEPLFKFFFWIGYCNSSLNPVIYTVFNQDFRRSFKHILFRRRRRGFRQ
# T2 sequence (P19328 whole entry): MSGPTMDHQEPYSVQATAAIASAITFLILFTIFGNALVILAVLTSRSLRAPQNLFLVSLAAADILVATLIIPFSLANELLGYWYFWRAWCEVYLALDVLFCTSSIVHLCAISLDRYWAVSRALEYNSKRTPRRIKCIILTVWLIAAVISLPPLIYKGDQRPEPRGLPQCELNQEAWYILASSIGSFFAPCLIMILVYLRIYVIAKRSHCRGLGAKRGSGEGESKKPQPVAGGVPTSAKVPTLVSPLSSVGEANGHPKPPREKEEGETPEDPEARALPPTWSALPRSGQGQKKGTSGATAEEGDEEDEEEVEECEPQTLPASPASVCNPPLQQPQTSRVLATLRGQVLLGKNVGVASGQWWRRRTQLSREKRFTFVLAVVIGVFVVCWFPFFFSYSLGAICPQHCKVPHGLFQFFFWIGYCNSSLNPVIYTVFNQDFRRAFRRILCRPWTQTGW
# T2 sequence (P22909 whole entry): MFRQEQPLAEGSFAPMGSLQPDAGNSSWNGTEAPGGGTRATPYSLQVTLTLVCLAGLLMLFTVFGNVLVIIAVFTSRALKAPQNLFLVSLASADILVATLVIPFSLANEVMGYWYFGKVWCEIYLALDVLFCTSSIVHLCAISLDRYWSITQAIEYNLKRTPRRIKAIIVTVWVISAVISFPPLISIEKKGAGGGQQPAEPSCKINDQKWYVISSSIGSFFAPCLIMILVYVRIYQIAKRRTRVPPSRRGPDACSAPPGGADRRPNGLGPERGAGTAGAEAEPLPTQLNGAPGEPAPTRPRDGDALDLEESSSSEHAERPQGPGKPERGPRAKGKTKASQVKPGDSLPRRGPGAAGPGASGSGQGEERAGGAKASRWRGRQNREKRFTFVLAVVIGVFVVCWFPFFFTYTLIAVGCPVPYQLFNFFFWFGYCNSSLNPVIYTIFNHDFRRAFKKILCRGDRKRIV
# D(2) dopamine receptor = D(2) dopamine receptor (Rattus norvegicus, UniProt P61169); test: In vitro inhibition of specific binding of [3H]-YM 09151-2 to Dopamine receptor D2 site in rat striatal tissue.; assay type: tissue-based, Striatum
# Chain of D(2) dopamine receptor (P61169 whole entry): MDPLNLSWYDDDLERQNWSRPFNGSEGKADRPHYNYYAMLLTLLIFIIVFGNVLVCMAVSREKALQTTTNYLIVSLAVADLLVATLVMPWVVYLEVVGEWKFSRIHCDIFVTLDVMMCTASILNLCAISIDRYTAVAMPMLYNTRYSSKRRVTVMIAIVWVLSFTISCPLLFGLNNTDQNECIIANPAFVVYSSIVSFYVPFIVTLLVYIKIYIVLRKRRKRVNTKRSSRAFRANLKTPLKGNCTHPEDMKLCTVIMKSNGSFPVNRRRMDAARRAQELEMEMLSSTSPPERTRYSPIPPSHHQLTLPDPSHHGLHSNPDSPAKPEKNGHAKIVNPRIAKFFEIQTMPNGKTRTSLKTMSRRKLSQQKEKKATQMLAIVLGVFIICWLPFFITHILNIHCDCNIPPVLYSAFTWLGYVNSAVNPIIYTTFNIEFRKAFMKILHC
# Mus musculus [6] = test: In vivo antagonism of guanabenz-induced hypothermia in mice after intraperitoneal administration at a dose of 1 mg/kg; assay type: functional; settings: ip; method in brief: as §1
# Mus musculus [7] = test: In vivo antagonism of guanabenz-induced hypothermia in mice after peroral administration at a dose of 10 mg/kg; assay type: functional; settings: route oral
# Method in brief: (§2)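 Male NMRI mice (30-32 g), five per dose; vehicle or drug by oral gavage, guanabenz 1 mg/kg ip 35 min later. Rectal temperature by thermistor 25 min post-guanabenz; inhibition scored as temperature > 36 °C. Active range is doses giving inhibition in more than 80% of mice.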
# Mus musculus [8] = test: In vivo antagonism of guanabenz-induced hypothermia in mice after intraperitoneal administration at a dose of 2.5-10 mg/kg; assay type: functional; settings: ip
# Method in brief: (§3)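 Male NMRI mice, 30-32 g, 5 per dose; test drug or vehicle given ip, then 5 min later guanabenz 1 mg/kg ip. Rectal temperature read by thermistor probe 25 min after guanabenz. Inhibition means temperature > 36 °C. Active dose range = doses inhibiting in more than 80% of animals.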
# Mus musculus [9] = test: In vivo antagonism of guanabenz-induced hypothermia in mice after peroral administration at a dose of 10-40 mg/kg; assay type: functional; settings: po
# Method in brief: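 Male NMRI mice (30-32 g) dosed by oral gavage with drug or vehicle; 35 min later, guanabenz 1 mg/kg ip. Rectal temperature was taken 25 min after guanabenz with a thermistor probe. Inhibition meant temperature > 36 °C. Five mice were used per dose. The active dose range is the doses inhibiting hypothermia in more than 80% of animals.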
# Mus musculus [10] = test: In vivo antagonism of guanabenz-induced hypothermia in mice after intraperitoneal administration at a dose of 2.5 mg/kg; assay type: functional; settings: ip; method in brief: as §1
# Mus musculus [11] = test: In vivo antagonism of guanabenz-induced hypothermia in mice after intraperitoneal administration at a dose of 0.63 mg/kg; assay type: functional; settings: ip; method in brief: as §1
# Mus musculus [12] = test: In vivo antagonism of guanabenz-induced hypothermia in mice after intraperitoneal administration; assay type: functional; settings: ip; method in brief: as §1
# Mus musculus [13] = test: In vivo antagonism of guanabenz-induced hypothermia in mice after intraperitoneal administration at a dose of 0.04-10 mg/kg; assay type: functional; settings: ip; method in brief: as §1
# Mus musculus [14] = test: In vivo antagonism of guanabenz-induced hypothermia in mice after peroral administration at a dose of 2.5-40 mg/kg; assay type: functional; settings: po; method in brief: as §2
# Mus musculus [15] = test: In vivo antagonism of guanabenz-induced hypothermia in mice after intraperitoneal administration at a dose of 10 mg/kg; assay type: functional; settings: ip; method in brief: as §1
# Mus musculus [16] = test: In vivo antagonism of guanabenz-induced hypothermia in mice after intraperitoneal administration at a dose of 0.63-10 mg/kg; assay type: functional; settings: ip; method in brief: as §3
Compound,IC50 [4] [µM],IC50 [5] [µM],pIC50 (D(2) dopamine receptor),other results
O=C1N(CCC2CCN(CC3COc4ccccc4O3)CC2)CCN1c1ccc(F)cc1 (stereo not given),,,,ED50 (Mus musculus [1]): 2.51 mg/kg
O=C(NC(=S)NCCC1CCN(CC2COc3ccccc3O2)CC1)c1ccccc1 (stereo not given),,,,NA (Mus musculus [2]): inactive; NA (Mus musculus [3]): inactive
O=C(Cc1ccccc1[N+](=O)[O-])NCCC1CCN(CC2COc3ccccc3O2)CC1 (stereo not given),0.0115,0.001,8.74,
COc1ccccc1CC(=O)NCCC1CCN(CC2COc3ccccc3O2)CC1 (stereo not given),0.07,0.01,7.30,
CC(C)c1cccc(C(C)C)c1N1CCN(CCC2CCN(CC3COc4ccccc4O3)CC2)C1=O (stereo not given),0.18,0.036,6.32,
COC(=O)[C@@H]1[C@H]2C[C@H]3c4[nH]c5ccccc5c4CCN3C[C@@H]2CC[C@@H]1O [YOHIMBINE],,,5.95,ED50 (Mus musculus [6]): 0.56 mg/kg; ED50 (Mus musculus [7]): 1.23 mg/kg
O=C(NCCC1CCN(CC2COc3ccccc3O2)CC1)c1ccccc1[N+](=O)[O-] (stereo not given),0.02,0.002,7.60,
Cc1cccc(C)c1N1CCN(CCC2CCN(CC3COc4ccccc4O3)CC2)C1=O (stereo not given),0.085,0.0018,7.10,ED50 (Mus musculus [8]): 0.41 mg/kg; ED50 (Mus musculus [9]): 5.01 mg/kg
O=C(NCCC1CCN(CC2COc3ccccc3O2)CC1)C(c1ccccc1)c1ccccc1 (stereo not given),,,,NA (Mus musculus [2]): inactive; NA (Mus musculus [3]): inactive
O=C1Nc2ccccc2CN1CC1CCN(CC2COc3ccccc3O2)CC1 (stereo not given),0.07,0.025,6.26,
O=C(NCCC1CCN(CC2COc3ccccc3O2)CC1)NC1CCCCC1 (stereo not given),0.042,0.002,7.46,NA (Mus musculus [3]): inactive; ED50 (Mus musculus [10]): 0.69 mg/kg
O=C(NCCC1CCN(CC2COc3ccccc3O2)CC1)Oc1ccccc1 (stereo not given),,,,NA (Mus musculus [2]): inactive; NA (Mus musculus [3]): inactive
COc1ccc(NC(=O)NCCC2CCN(CC3COc4ccccc4O3)CC2)cc1 (stereo not given),,,,ED50 (Mus musculus [11]): 0.27 mg/kg
O=C(NCCC1CCN(CC2COc3ccccc3O2)CC1)Nc1ccc(O)cc1 (stereo not given),,,,NA (Mus musculus [2]): inactive
O=C(NCCC1CCN(CC2COc3ccccc3O2)CC1)NCc1ccccc1 (stereo not given),,,,ED50 (Mus musculus [12]): 1.78 mg/kg
S=C(NCCC1CCN(CC2COc3ccccc3O2)CC1)Nc1ccccc1 (stereo not given),,,,ED50 (Mus musculus [13]): 0.02 mg/kg
CCOc1cccc(OCC)c1N1CCN(CCC2CCN(CC3COc4ccccc4O3)CC2)C1=O (stereo not given),0.07,0.004,6.87,ED50 (Mus musculus [14]): 0.53 mg/kg; ED50 (Mus musculus [15]): 0.89 mg/kg
c1ccc2c(c1)OCC(C1=NCCN1)O2 (stereo not given) [IDAZOXAN],,,< 5.00,ED50 (Mus musculus [16]): 0.31 mg/kg; ED50 (Mus musculus [9]): 0.89 mg/kg
COc1cc(OC)c(N2CCN(CCC3CCN(CC4COc5ccccc5O4)CC3)C2=O)c(OC)c1 (stereo not given),0.2,0.0045,6.49,ED50 (Mus musculus [14]): 1.07 mg/kg; ED50 (Mus musculus [8]): 0.41 mg/kg
O=C1Nc2ccccc2CN1CCC1CCN(CC2COc3ccccc3O2)CC1 (stereo not given),0.018,0.005,7.80,
